≈ marks a conversion by molar mass, not a printed value.
Columns and labels:
[1] = test system: Candida albicans (ATCC 24433); test: Broth microdilution MIC90; type: cell-based; conditions: ATCC24433, read-out: MIC90 Ca
MTT cytotoxicity assay = type: cell-based; conditions: human
In short: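 Human CCD 841 CoN colon epithelial cells were grown in RPMI-1640 with 10% FBS, 1% penicillin/streptomycin, 1% L-glutamine and amphotericin B at 37 °C under 5% CO2. They were seeded at 5x10^3 cells/well, then treated 24 h later with test compound at 1.95–1000 µg/ml for 24 h. MTT solution (5 mg/mL) was added for 3 h at 37 °C, formazan dissolved in DMSO, and absorbance read at 540 nm. IC50 was obtained by regression of proliferation against concentration.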

Structure (SMILES)	MIC90 [1]	IC50 at 24 h (MTT cytotoxicity assay)
CC(=O)N1CCN(c2ccc(OCC3COC(Cn4ccnc4)(c4ccc(Cl)cc4Cl)O3)cc2)CC1 (centres unmarked) [Ketoconazole]	7.8 µg/mL (≈ 14.7 µM)	–
O=C(N/N=C/c1ccc([N+](=O)[O-])o1)c1ccc(O)cc1 [Nifuroxazide]	–	122 µg/mL (≈ 443 µM)

From paper PMC5543573 (Current Pharmaceutical Design, 2017)
